The text below walks through data of ChEMBL document CHEMBL1142410, “Stagonolides B-F, nonenolides produced by Stagonospora cirsii, a potential mycoherbicide of Cirsium arvense” (J Nat Prod, 2008).

Common to all, as to type: functional
The subject of one assay is Cirsium arvense. As to the kind of experiment: Phytotoxicity against Cirsium arvense at 1 mg/ml by leaf disk puncture assay. A digest of the protocol:
(§1)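 Leaf disks wounded centrally with a needle, kept on moistened filter paper in closed boxes. Compound dissolved in MeOH, diluted with distilled water to 1 mg/mL final (2% v/v MeOH; MeOH-only control); 10 μL drop applied at the wound. Incubated 48 h under cycles of 8 h dark at 20 °C and 16 h light at 24 °C; necrotic area then measured.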

For the next assay, the system named is Sonchus arvensis. Kind of assay: Phytotoxicity against Sonchus arvensis at 1 mg/ml by leaf disk puncture assay. A digest of the protocol: as §1
The next assay concerns Colpoda steinii. Kind of assay: Phytotoxicity against Colpoda stenii at 0.05 mg/ml after 3 hrs. Particulars: Colpoda steini, in the assay text read “Zootoxicity” for “Phytotoxicity”. A digest of the protocol:
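Dried Colpoda steinii culture (~5000 cells per mL) revived in Lozina-Lozinskogo medium, 24 h at 25 °C. Compound in 4% EtOH mixed 1:1 v/v with the suspension, 0.05 mg/mL final; 4% EtOH control. Immobile cells (%) counted over 3–180 min. Full immobilisation within 3 min scored as strong toxicity; loss of motility at ≥180 min scored as medium.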

For `CCC[C@H]1OC(=O)CCC/C=C/C(=O)[C@@H]1O`, the Activity result in the assay with Cirsium arvense was “Toxic”; in the assay with Sonchus arvensis, “Toxic”; in the assay with Colpoda steinii it was “Not toxic”.

On to `C[C@@H]1OC(=O)CC[C@H](O)/C=C/[C@@H]2O[C@H]12`, for which the Activity entry in the assay on Cirsium arvense and in the assay with Sonchus arvensis was “Not toxic” in each case.

`C[C@@H]1C[C@H](O)/C=C/[C@@H](O)CCC(=O)O1`: the Activity entry in the assay on Cirsium arvense, with Sonchus arvensis and with Colpoda steinii was “Not toxic” in each case.

As for `CCC[C@H]1OC(=O)CC[C@@H](O)/C=C/[C@H](O)[C@@H]1O`, the Activity entry in the assay on Cirsium arvense and with Sonchus arvensis was “Not toxic” each time.

For the compound `C[C@@H]1C/C=C/[C@@H](O)CCCC(=O)O1`, the Activity entry in the assay on Cirsium arvense and in the assay on Sonchus arvensis was “Not toxic” each time.

Take `C[C@@H]1CC[C@@H](O)/C=C/C=C\C(=O)O1`: the Activity result in the assay on Cirsium arvense and in the assay with Sonchus arvensis was “Not toxic” each time.
